Bioassay records: PubChem BioAssay, several laboratories
Sampled rows, rich in hits. Any-hit rate of the full collection: about 2.8%.
PP1 inh – PP1-alpha phosphatase inhibitors, primary screen, counter-screen for PP5 inhibitor project, biochemical, fluorescence, OMFP substrate, single point | Serine/threonine-protein phosphatase PP1-alpha catalytic subunit (Homo sapiens), P62136 | purified PP1alpha | inhibition, % at 6.7 µM | 320,000 compounds, 0.9% hits | AID 2235, 2010;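 active means inhibition above the mean inhibition of all tested compounds plus 3 SD, computed separately for each screening campaign, cut at about 15% in these data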
Target sequence (P62136 whole entry, looked up): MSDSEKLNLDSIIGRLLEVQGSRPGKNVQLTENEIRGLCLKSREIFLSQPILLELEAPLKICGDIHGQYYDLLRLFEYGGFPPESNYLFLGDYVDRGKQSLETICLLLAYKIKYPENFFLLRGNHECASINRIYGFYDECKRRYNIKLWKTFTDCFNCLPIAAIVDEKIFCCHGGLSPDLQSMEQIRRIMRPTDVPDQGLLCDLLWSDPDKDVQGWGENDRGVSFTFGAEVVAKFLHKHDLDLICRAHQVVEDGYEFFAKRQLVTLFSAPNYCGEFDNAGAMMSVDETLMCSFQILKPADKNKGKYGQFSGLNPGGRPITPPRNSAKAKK
UBC13 inh – UBC13 polyubiquitin chain formation inhibitors, primary screen, biochemical, TR-FRET, uHTS | inhibition, % at 20 µM | 330,000 compounds, 0.47% hits | AID 485273, 2010; in the data active means inhibition above about 45%, passing the limit was not always enough; inconclusive means no clear call, values can overlap the other calls
Target sequence (P61088 whole entry, looked up): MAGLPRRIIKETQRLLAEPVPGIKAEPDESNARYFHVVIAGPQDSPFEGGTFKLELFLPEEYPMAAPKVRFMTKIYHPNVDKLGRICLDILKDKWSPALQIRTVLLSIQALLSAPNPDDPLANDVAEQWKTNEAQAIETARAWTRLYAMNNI
T cruzi repl – inhibitors of intracellular T. cruzi growth, primary screen, luminescence, NIH3T3 host cells. inhibition, % (test concentration not listed). 300,000 compounds, 1.4% hits. T. cruzi beta-gal in NIH3T3, 90 h;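 active means mean inhibition across valid replicates above about 55%, limit read from the data; inconclusive means mean below that limit but half or more replicates reach it; inactive means mean below it, under half of replicates reach it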;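 further: signal also drops with host cell toxicity which is not excluded here; 0% = plate median of DMSO wells and 100% = zero luminescence signal; higher percent means less beta-gal luminescence so fewer parasites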
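Incubation – ≥90 h infection period, 3 h prior cell attachment · System – NIH/3T3 fibroblasts plus reporter T. cruzi · Doses – compound pinned at 50 nL/well, DMSO · Read-out basis – percent inhibition of parasite-derived β-gal signal · Signal – luminescent β-galactosidase signal after 60 min lysis · Also added – 5000 T. cruzi trypomastigotes/well · Medium – Low-serum DMEM with 2% FBS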
AI-2 QS modul – Vibrio harveyi AI-2 quorum sensing modulators, primary screen, JMH597 strain, luminescence/OD600 ratio; Vibrio harveyi JMH597 AI-2 luminescence/OD600 ratio, 9 h; active compounds read low; strain lacks LuxN and CqsS sensors; 0 = neutral-control median; activity change, % at 7.5 µM; 300,000 compounds, 0.4% hits; AID 2094, 2009; in the data active means activity change below about -75%, passing the limit was not always enough; inconclusive means no clear call, values can overlap the other calls;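 further: luminescence divided by OD600 gain over 9 h not by final OD600 alone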
p-CIP stab down – p/CIP-EGFP fusion destabilizers, primary screen, fluorescence, F442A cells; Q05BA5; 16 h; decrease of EGFP signal, % at 10 µM; 290,000 compounds, 0.01% hits; AID 1984, 2009;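 active means EGFP signal decrease of at least 30% at 10 µM or well 3 SD below plate mean, unless failing retest; inactive means the rest, including hits failing retest or dose response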
JMH597 growth – Vibrio harveyi growth inhibition, confirmation, counter-screen for AI-2 quorum sensing project, JMH597 strain, OD600 absorbance; 750 compounds, 1% hits; 9 h; lacks LuxN and CqsS sensors; shares compounds with AI-2 QS modul; growth inhibition, % at 7.5 µM;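 active means every replicate shows growth inhibition above 50%; inconclusive means at least half, but not all, replicates pass that cutoff; inactive means fewer than half of replicates pass it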
BB721 const-QS lum – luminescence inhibition in constitutive-on V. harveyi, confirmation, counter-screen for LuxS inhibitor project, strain BB721, luminescence readout. shares compounds with AI-2 QS modul. 750 compounds, 95% hits. inhibition, % at 7.5 µM. AID 2727, 2010. Vibrio harveyi BB721 luminescence, 9 h;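 active means inhibition above about 80% in every replicate, not just on average, limit read from the data; inconclusive means at least half of replicates past the limit, but not all; inactive means fewer than half of replicates past the limit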
BB721 growth – growth inhibition of V. harveyi BB721, confirmation, cytotoxicity control for AI-2 quorum sensing inhibitors, strain BB721, absorbance OD600; growth inhibition, % at 7.5 µM; AID 2728, 2010; shares compounds with AI-2 QS modul; 750 compounds, 3% hits; Vibrio harveyi BB721 growth, 9 h;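 active means every replicate shows growth inhibition above 50%; inconclusive means at least half but not all replicates above 50% inhibition; inactive means under half of replicates above 50% inhibition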
AI-2 QS JMH597 – Vibrio harveyi AI-2 signaling luminescence modulation – JMH597 strain, confirmation; AID 2736, 2010; inhibition, % at 7.5 µM; shares compounds with AI-2 QS modul; Vibrio harveyi JMH597 AI-2 quorum sensing luminescence, 9 h; luxN and CqsS knockout, AI-2 only; 750 compounds, 97% hits;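 active means every replicate shows more than 75% inhibition of signal versus neutral control wells; inconclusive means half to three quarters of replicates exceed 75% inhibition; inactive means fewer than half of replicates exceed 75% inhibition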
* hit, by the source's call; ? = inconclusive; / = not tested or not shown.

SMILES	PP1 inh	UBC13 inh	T cruzi repl	AI-2 QS modul	p-CIP stab down	JMH597 growth	BB721 const-QS lum	BB721 growth	AI-2 QS JMH597
C=C(C)C(=O)Nc1cccc(C2=NOC3(C2)C[C@@H](C(N)=O)N(C(=O)c2cc([N+](=O)[O-])cc([N+](=O)[O-])c2)C3)c1 (stereo partly specified)	3	-28	-10	18	1	/	/	/	/
CCc1ccc(S(=O)(=O)Nc2ccc(Br)cn2)cc1	-3	1	7	?	5	22	-10	1	95*
OCCNc1nc(Nc2ccccc2)nc2ccccc12	-1	16	41	18	3	/	/	/	/
O=C(/C=C(\c1ccccc1)n1cncn1)c1ccccc1	0	8	28	6	-4	/	/	/	/
Cc1cccc(OCc2nnc(SCC(=O)N3CC(=O)Nc4ccccc43)o2)c1	0	10	-17	-93*	5	1	96*	0	98*
COc1ccc(CC(=O)Nc2ccc(S(=O)(=O)Nc3nccs3)cc2)cc1	2	-10	-2	?	-2	-2	84*	3	89*
Cc1cccc(-n2nnc(C(=O)N3CCc4ccccc4C3)c2N)c1	-1	5	11	-82*	2	39	92*	?	95*
O=C(/C=C/c1ccccc1[N+](=O)[O-])NCc1ccc(Cl)cc1	-1	-2	10	?	3	-4	91*	10	93*
CSc1ccc(C2N=C(c3ccccc3)NO2)cc1 (stereo unspecified)	2	2	-3	-85*	-7	31	95*	13	96*
CC(C)(CNC(=O)c1ccc(NS(=O)(=O)c2ccc(Br)cc2)cc1)N1CCOCC1	-6	5	-12	9	/	/	/	/	/
CCOC(=O)c1cnc2c(c(C)nn2CC)c1NC1CC1	-4	-1	1	6	11	/	/	/	/
CC(OC(=O)c1cccc(S(=O)(=O)N(C)C)c1)C(=O)NCc1ccc2c(c1)OCO2 (stereo unspecified)	-5	0	0	20	/	/	/	/	/
COc1ccccc1CNC(=O)c1ccc(S(=O)(=O)N(C)C)cc1	0	-1	-12	-80*	-5	-5	84*	0	90*
O=C(c1cc(-c2cccs2)nc2ccccc12)N1CCN(CCO)CC1	/	33	/	/	/	/	/	/	/
NC(=O)c1nn(-c2ccccc2)nc1NC(=O)CN1CCOCC1	-4	14	2	9	-1	/	/	/	/
c1ccc(Cc2ccc(OCCn3cncn3)cc2)cc1	-2	-4	-2	?	0	7	89*	10	93*
O=C(CN(C1CC1)S(=O)(=O)c1ccc(S(=O)(=O)N2CCCCCC2)cc1)Nc1ccccc1	2	-6	11	11	-1	/	/	/	/
CCOc1ccc(NC(=O)CN2C(=O)NC(CCSC)C2=O)cc1 (stereo unspecified)	-2	-3	-9	-79*	1	8	91*	7	94*
O=C(CCNC(=O)N1CC(=O)Nc2ccccc21)Nc1ccc(Br)cc1F	-2	2	-2	16	6	/	/	/	/
CCOc1ccc(Cl)cc1S(=O)(=O)N1CCC(C(=O)NCc2cccnc2)CC1	6	2	6	20	5	/	/	/	/
Cc1noc(C)c1CSCC(=O)N(C)CC(=O)Nc1ccc(Cl)c(C(F)(F)F)c1	1	-1	2	-87*	/	13	95*	-4	96*
Cc1nnc(C)n1/N=C/c1c(O)ccc2ccccc12	0	2	-13	8	-4	/	/	/	/
